Active and inactive are the calls of the source. The calls are words filed in the database; no cut-off is given here.
Legend:
[1] = Antiproliferative activity against human MDA-MB-231 cells after 72 hrs by MTT assay; type: functional, cell-based; details: MDA-MB-231, 72 h
[2] = Antiproliferative activity against human HCT116 cells after 72 hrs by MTT assay; type: functional, cell-based; details: HCT-116, 72 h
In short: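 MTT viability after 72 h exposure. Cells seeded at 2500/well and left 24 h before compound addition; DMSO at 0.5% v/v final. MTT added in FBS-free medium for 3 h at 37 °C, formazan dissolved in DMSO, absorbance read at 570 nm. IC50 from a sigmoidal fit of % viability vs log concentration; triplicates on separate occasions using two different stock solutions.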

[3] = Antiproliferative activity against human PC3 cells after 72 hrs by MTT assay; type: functional, cell-based; details: PC-3, 72 h
[4] = Antiproliferative activity against human MCF7 cells after 72 hrs by MTT assay; type: functional, cell-based; details: MCF7, 72 h
[5] = Antiproliferative activity against human HCT116 cells after 48 hrs by CellTiter-Glo assay; type: functional, cell-based; details: HCT-116, 48 h
[6] = Antiproliferative activity against human PC3 cells after 48 hrs by CellTiter-Glo assay; type: functional, cell-based; details: PC-3, 48 h
[7] = Antiproliferative activity against human MCF7 cells after 48 hrs by CellTiter-Glo assay; type: functional, cell-based; details: MCF7, 48 h
[8] = Antiproliferative activity against human HL60 cells; type: functional, cell-based; details: HL-60
cells = type: functional, cell-based; details: Homo sapiens, HEL 92.1.7, 36 h
[9] = Antiproliferative activity against human Jurkat cells; type: functional, cell-based
[10] = Antiproliferative activity against HEL 92.1.7 cells harboring JAK2 V617F mutant after 48 hrs by CellTiter-Glo assay; type: functional, cell-based; details: Homo sapiens, HEL 92.1.7, 48 h
[11] = Antiproliferative activity against human Jurkat cells after 48 hrs by CellTiter-Glo assay; type: functional, cell-based
[12] = Antiproliferative activity against human KMS-12-BM cells after 48 hrs by CellTiter-Glo assay; type: functional, cell-based
[13] = Antiproliferative activity against human OPM2 cells after 48 hrs by CellTiter-Glo assay; type: functional, cell-based; details: OPM-2, 48 h
In short: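 OPM2 grown in RPMI 1640 with 10% FBS and penicillin/streptomycin at 37 °C, 5% CO2. Treated at 25,000 cells/well in triplicate for 48 h. Viability read by CellTiter-Glo luminescence. IC50 taken from a sigmoidal fit of % viability vs log concentration.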

[14] = Antiproliferative activity against human KG1 cells after 48 hrs by CellTiter-Glo assay; type: functional, cell-based; details: KG-1, 48 h
[15] = Antiproliferative activity against human MOLM14 cells harboring FLT3-ITD mutant after 48 hrs by CellTiter-Glo assay; type: functional, cell-based; details: MOLM-14, 48 h
[16] = Antiproliferative activity against human NKYS cells after 48 hrs by CellTiter-Glo assay; type: functional, cell-based
[17] = Antiproliferative activity against human KHYG cells after 48 hrs by CellTiter-Glo assay; type: functional, cell-based
[18] = Antiproliferative activity against mouse TAMH cells after 24 hrs by CellTiter-Glo assay; type: ADME, cell-based
[19] = target: T1, Tyrosine-protein kinase JAK2 (Homo sapiens, UniProt O60674); assay: Inhibition of JAK2 in IL-6-stimulated human KMS-12-BM cells assessed as suppression of STAT3 phosphorylation at TY705 residue at 2 uM pretreated for 3 hrs followed by IL-6 stimulation by immunoblot method
In short: (§1)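 KMS-12-BM or MOLM-14 cells pretreated with compound for 3 h, then stimulated with IL-6 (10 ng/mL) for 15 min. Lysates immunoblotted for p-STAT3 (Y705) and re-probed for total STAT3. Reference JAK2 inhibitor used at 2 μM in KMS-12-BM and 0.1 μM in MOLM-14.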

[20] = target: T1, Tyrosine-protein kinase JAK2; assay: Inhibition of JAK2 in IL-6-stimulated human MOLM14 cells assessed as suppression of STAT3 phosphorylation at TY705 residue at 0.1 uM pretreated for 3 hrs followed by IL-6 stimulation by immunoblot method; type: cell-based; details: MOLM-14; in short: as §1
[21] = tested on: Tyrosine-protein kinase JAK2 (Homo sapiens), O60674 [V617F]; assay: Induction of JAK2 V617F mutant phosphorylation at Y1007/8 residues in HEL 92.1.7 cells after 1 hr by immunoblot method; type: cell-based
In short: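 HEL92.1.7 cells seeded at 5x10^5/mL and treated 1 h at 0, 0.1, 0.5 and 1 μM. Lysed in RIPA with phosphatase/protease inhibitors, run on 10% SDS-PAGE and blotted to PVDF. Probed for acetyl-tubulin, acetyl-H3 (Lys9/Lys14), p-JAK2 (Y1007/1008) and p-STAT5 (Tyr694); membranes re-probed for tubulin, H3, JAK2 and STAT5. Quantified by densitometry.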

MOLM-14 [22] = assay: Induction of apoptosis in human MOLM14 cells assessed as live cells at 1 uM after 48 hrs by Annexin-V FITC/propidium iodide staining based flow cytometry (reference value: 94 to 94.1%); type: functional
In short: (§2)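 MOLM-14 cells treated 48 h at the stated concentrations; doxorubicin as positive control. Stained with Annexin V-FITC and propidium iodide and analysed by flow cytometry (at least 10,000 events). Gated quadrants: Annexin V−/PI− viable, Annexin V+/PI− early apoptotic, Annexin V+/PI+ late apoptotic.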

MOLM-14 [23] = assay: Induction of apoptosis in human MOLM14 cells assessed as early apoptotic cells at 1 uM after 48 hrs by Annexin-V FITC/propidium iodide staining based flow cytometry (reference value: 3.6 to 3.7%); type: functional; in short: as §2
MOLM-14 [24] = assay: Induction of apoptosis in human MOLM14 cells assessed as late apoptotic cells at 1 uM after 48 hrs by Annexin-V FITC/propidium iodide staining based flow cytometry (reference value: 2.1 to 2.2%); type: functional; in short: as §2
MOLM-14 [25] = assay: Induction of apoptosis in human MOLM14 cells assessed as necrotic cells at 1 uM after 48 hrs by Annexin-V FITC/propidium iodide staining based flow cytometry (reference value: 0.1%); type: functional; in short: as §2

T1 sequence (O60674 whole entry): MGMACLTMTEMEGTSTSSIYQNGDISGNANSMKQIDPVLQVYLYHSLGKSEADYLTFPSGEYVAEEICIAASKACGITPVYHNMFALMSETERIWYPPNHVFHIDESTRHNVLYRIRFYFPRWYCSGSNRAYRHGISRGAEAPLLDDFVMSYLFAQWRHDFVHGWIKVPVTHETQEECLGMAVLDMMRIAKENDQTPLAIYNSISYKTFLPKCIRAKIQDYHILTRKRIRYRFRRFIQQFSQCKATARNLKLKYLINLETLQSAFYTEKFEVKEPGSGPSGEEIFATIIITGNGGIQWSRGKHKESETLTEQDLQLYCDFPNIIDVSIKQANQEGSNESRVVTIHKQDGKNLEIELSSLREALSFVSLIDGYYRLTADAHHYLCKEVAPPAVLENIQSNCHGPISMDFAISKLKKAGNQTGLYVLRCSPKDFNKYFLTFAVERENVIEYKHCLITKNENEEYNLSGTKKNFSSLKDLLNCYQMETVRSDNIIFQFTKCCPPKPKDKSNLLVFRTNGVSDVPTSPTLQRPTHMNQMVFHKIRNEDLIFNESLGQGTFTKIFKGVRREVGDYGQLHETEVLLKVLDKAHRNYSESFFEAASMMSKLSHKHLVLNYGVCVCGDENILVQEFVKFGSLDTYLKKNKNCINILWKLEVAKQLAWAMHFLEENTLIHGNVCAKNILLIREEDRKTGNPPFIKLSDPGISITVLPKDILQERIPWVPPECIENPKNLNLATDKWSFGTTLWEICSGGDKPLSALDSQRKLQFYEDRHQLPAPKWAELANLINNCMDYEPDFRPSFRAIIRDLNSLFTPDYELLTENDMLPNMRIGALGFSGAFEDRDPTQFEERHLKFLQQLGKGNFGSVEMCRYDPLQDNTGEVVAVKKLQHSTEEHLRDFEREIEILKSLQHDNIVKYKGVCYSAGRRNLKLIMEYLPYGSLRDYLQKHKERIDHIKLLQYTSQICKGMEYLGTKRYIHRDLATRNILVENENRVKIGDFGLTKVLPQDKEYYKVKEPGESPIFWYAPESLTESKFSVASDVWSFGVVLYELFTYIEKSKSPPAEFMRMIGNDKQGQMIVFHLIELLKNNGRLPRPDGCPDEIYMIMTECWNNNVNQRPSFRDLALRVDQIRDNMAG
Sequence of Tyrosine-protein kinase JAK2 (Homo sapiens), O60674 [V617F] (O60674 whole entry V617F): as the sequence (O60674 whole entry) above, with V617F counted along it

Which IC50 [1] does the source give for `C1=N/C2=N/c3ccc(OCCN4CCCC4)c(c3)COC/C=C/COCc3cccc(c3)C(=C1)N2` [PACRITINIB] here?
The IC50 was 2430 nM.

What about the IC50 [2] of the same compound?
Its IC50 is 880 nM.

What about the IC50 [3] of the same compound?
Its IC50 is 2410 nM.

And the IC50 [4]?
The IC50 was 290 nM.

What about the IC50 [5] of the same compound?
Its IC50 is 1690 nM.

And the IC50 [6]?
The IC50 was 770 nM.

What about the IC50 [7] of the same compound?
The IC50 was 850 nM.

And the IC50 [8]?
Its IC50 is 1780 nM.

And the IC50 (cells)?
The IC50 was 1170 nM.

What about the IC50 [9] of the same compound?
The IC50 was 1090 nM.

What about the IC50 [10] of the same compound?
Its IC50 is 1730 nM.

What about the IC50 [11] of the same compound?
Its IC50 is 839 nM.

And the IC50 [12]?
Its IC50 is 750 nM.

And the IC50 [13]?
Its IC50 is 1210 nM.

And the IC50 [14]?
The IC50 was 1480 nM.

What about the IC50 [15] of the same compound?
Its IC50 is 79 nM.

What about the IC50 [16] of the same compound?
The IC50 was 1600 nM.

And the IC50 [17]?
Its IC50 is 1240 nM.

What about the IC50 [18] of the same compound?
Its IC50 is 3.68 µM.

And the inhibition [19]?
The inhibition was “Active”.

And the inhibition [20]?
The inhibition was “Active”.

And the Activity [21]?
The Activity was “Active”.

Which Activity (MOLM-14 [22]) does the source give for `COc1cccc2c1C(=O)c1c(O)c3c(c(O)c1C2=O)C[C@@](O)(C(=O)CO)C[C@@H]3O[C@H]1C[C@H](N)[C@H](O)[C@H](C)O1` [DOXORUBICIN] here?
The Activity was 0.8%.

And the Activity (MOLM-14 [23])?
The Activity was 38.8%.

What about the Activity (MOLM-14 [24]) of the same compound?
The Activity was 59.9%.

And the Activity (MOLM-14 [25])?
Its Activity is 0.4%.

— ChEMBL document CHEMBL3877241 (J Med Chem, 2016)
